Measured values taken from PubChem BioAssay AID651608 (The Scripps Research Institute Molecular Screening Center, 2012).
This is one part of the list. Values without a mark were called inactive. Calls of active or inactive are those of the source.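 Rule for the calls: active = average inhibition over triplicates above the hit cutoff set in the earlier primary screen (cut at about 25% in these data); inactive = the rest.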

Each compound was assayed against ADP-ribosylation factor GTPase-activating protein 1 (Rattus norvegicus) (UniProt Q62848) (assay: retest of rat ARFGAP1 GAP activity blockers – biochemical, fluorescence polarization, triplicate, confirmation (AID 651608;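 note: 0% = Arfgap1 plus ARF1-GTP with DMSO and 100% = wells lacking Arfgap1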)). Conditions: ARFGAP1-stimulated ARF1 GTP hydrolysis, GDP tracer FP; at 16.5 µM; hits give high values.
Sequence of ADP-ribosylation factor GTPase-activating protein 1 (Rattus norvegicus) (Q62848 whole entry, looked up, the tested form may be a part): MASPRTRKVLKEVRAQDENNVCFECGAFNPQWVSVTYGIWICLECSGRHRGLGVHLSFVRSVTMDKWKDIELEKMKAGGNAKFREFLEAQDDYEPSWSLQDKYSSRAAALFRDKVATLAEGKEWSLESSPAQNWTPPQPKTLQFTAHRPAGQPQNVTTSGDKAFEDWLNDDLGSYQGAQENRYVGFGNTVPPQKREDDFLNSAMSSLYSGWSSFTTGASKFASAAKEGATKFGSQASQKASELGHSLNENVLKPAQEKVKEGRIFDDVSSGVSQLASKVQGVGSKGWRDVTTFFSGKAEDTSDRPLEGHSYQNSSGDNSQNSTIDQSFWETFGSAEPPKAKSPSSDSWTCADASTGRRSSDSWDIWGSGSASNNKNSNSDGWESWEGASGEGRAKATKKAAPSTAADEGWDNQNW
Summary of the method: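 Assay system: purified rat Arfgap1 GAP domain with human ARF1; signal: GDP tracer fluorescence polarization; reagent: GTP-loaded human ARF1 missing its first 17 residues; benchmarks: high control wells lacking Arfgap1; medium: HEPES-based assay buffer at pH 7.5; incubation: reaction 120 min at 25 °C after 20 min pre-incubation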

Row | SMILES | inhibition
1 | COC(=O)c1cc2c(c3c4ccccc4n(S(=O)(=O)c4cccc(C)c4)c13)C(=O)N(Cc1ccccc1)C2 | -0.32%
2 | COc1ccc(C(CNC(=O)c2cccc(S(=O)(=O)Nc3ccccc3Cl)c2)N2CCOCC2)cc1 (stereo unspecified) | 4.17%
3 | Cc1ccc2nc(N3C(=O)C(O)=C(C(=O)c4ccco4)C3c3cccc(O)c3)sc2c1 (stereo unspecified) | 18.3%
4 | C#C[C@]1(O)CC[C@H]2[C@@H]3CCC4=CC(=O)CC[C@@H]4[C@H]3CC[C@@]21CC | 4.82%
5 | COc1ccc(-n2nc3c(N4CCC(C(=O)NCc5ccccc5)CC4)nnc(C)c3c2C)cc1 | 44% (active)
6 | Cn1c(=O)[nH]c(=O)c2c1nc(N1CCN(CCO)CC1)n2CCSc1nc2ccccc2s1 | -2.06%
7 | COc1ccc(NC(=O)c2cn(-c3ccccc3)nc2SC)cc1 | 18.4%
8 | COc1ccccc1OCC(=O)OCn1c(SC)nnc(C)c1=O | 0.34%
9 | Cc1ccc(NC(=O)c2ccc(Oc3ncccn3)cc2)cc1 | 1.89%
10 | O=C(O)CCn1cc(/C=C/C(=O)c2ccc(Cl)cc2)c(-c2cccc(Br)c2)n1 | -2.84%
11 | CC1CCc2[nH]c3ccc(C(=O)N(C)CC(=O)Nc4cccc(F)c4)cc3c2C1 (stereo unspecified) | 1.73%
12 | COc1ccc(/C=C2\SC(=S)N(CCCC(=O)NC3CCCC3)C2=O)cc1OC | -4.01%
13 | COc1ccc(-c2csc(Nc3ccc(O)cc3)n2)cc1 | 4.53%
14 | COc1ccc(CNC(=O)C(Cc2ccccc2)n2cccc2)cc1 (stereo unspecified) | 2%
15 | CCOC(=O)c1ccc(Nc2cc3ccccc3c(=O)[nH]2)cc1 | 9.83%
16 | CC(C)CCSc1ncnc2c1oc1nc3c(cc12)COC(C)(C)C3 | 1.56%
17 | Nc1ccc(S(=O)(=O)Nc2nccc(/C=C/c3ccc(Br)s3)n2)cc1 | -3.16%
18 | O=C(/C=C/c1cn(-c2ccccc2)nc1-c1ccc2c(c1)OCCO2)NCCCN1CCOCC1 | 13%
19 | O=C(NC1CCCCC1)c1ccc(CNc2c(N3CCOCC3)c(=O)c2=O)cc1 | -1.66%
20 | CN(C)CCNC(=O)c1ccc(-c2cn3c(-c4ccc(Oc5ccccc5)cc4)cnc3cn2)cc1 | 48.8% (active)
21 | O=C(Nc1cccc(-c2nc3ccccc3[nH]2)c1)c1ccc(C(=O)Nc2cccc(-c3nc4ccccc4[nH]3)c2)cc1 | 60.7% (active)
